Laboratory results: ChEMBL document CHEMBL5131398, “Novel nucleocapsid protein-targeting phenanthridine inhibitors of SARS-CoV-2” (Eur J Med Chem, 2022)

Tested on: not listed separately
Assay: Binding affinity to N-terminal 6-histidine tagged Severe acute respiratory syndrome coronavirus 2 nucleocapsid protein overexpressed in Escherichia coli BL21 (DE3) assessed as dissociation constant by SPR assay
In the case of `CCc1cccc2c1N(C)Cc1cc(OCc3cc(C)nn3C)c(OCc3cc(C)nn3C)cc1-2`, the Kd is reported as 10.8 µM.
Compound `CCN1Cc2cc(OC)c(OC)cc2-c2cccc(NCC(F)(F)F)c21` has a Kd of 10.4 µM.

Tested on: Severe acute respiratory syndrome coronavirus 2
Assay: Binding affinity to N-terminal 6-histidine tagged Severe acute respiratory syndrome coronavirus 2 nucleocapsid protein overexpressed in Escherichia coli BL21 (DE3) assessed as response unit by SPR assay
Procedure, shortened: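 Single-concentration binding screen: compounds at 200 μM over a surface carrying >10000 RU NPro. 120 s contact, 180 s dissociation, running buffer with 5% DMSO, solvent correction applied. Running buffer served as negative control.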
`CCc1cccc2c1N(C)Cc1cc(OCc3cc(C)nn3C)c(OCc3cc(C)nn3C)cc1-2` showed an Activity of 211 RU.
Work on `CCc1cccc2c1ncc1ccc(OC)cc12` yielded an Activity of 30.7 RU.
`CCC(=O)Nc1cccc2c1N(CC)Cc1cc(OC)c(OC)cc1-2` showed an Activity of 10.6 RU.
For `Cc1cccc2c1N(C)Cc1cc(O)ccc1-2`, the Activity was 35 RU.
Compound `COc1ccc2c(c1)CN(C)c1c(C)cccc1-2` has an Activity of 34.9 RU.
Work on `CCn1c(=O)c2cc(OC)c(OC)cc2c2cccc(NC(=O)CCC(=O)OC)c21` yielded an Activity of 13.1 RU.
With `CCN1Cc2cc(OC)c(OC)cc2-c2cccc(NC(=O)C(F)(F)F)c21` the Activity was 101 RU.
Compound `CCN1Cc2cc(OC)c(OC)cc2-c2cccc(NCC(F)(F)F)c21` has an Activity of 125 RU.
For `COc1cc2c(cc1OC)-c1cccc(C)c1N(C(=O)C(F)(F)F)C2`, the Activity was 57.5 RU.
`CCN1Cc2cc(OC)c(OC)cc2-c2cccc(NC(=O)C(C)C)c21` gave an Activity of 11.8 RU.
`CCn1c(=O)c2cc(OC)c(OC)cc2c2cccc(N)c21` showed an Activity of 23.1 RU.
`COc1cc2cnc3c(C)cccc3c2cc1OC` showed an Activity of 29.4 RU.
`CCc1cccc2c1N(C(=O)CBr)Cc1ccc(OC)cc1-2` gave an Activity of 22 RU.
With `CCN1Cc2cc(OC)c(OC)cc2-c2cccc(N)c21` the Activity was 145 RU.
`CCn1c(=O)c2cc(OC)c(OC)cc2c2cccc(C(=O)O)c21` gave an Activity of 33.5 RU.
`CCN1Cc2cc(OC)c(OC)cc2-c2cccc(NC(C)=O)c21` showed an Activity of 14.3 RU.
For `CCn1c(=O)c2cc(OC)c(OC)cc2c2cccc(NC(C)=O)c21`, the Activity was 17.7 RU.
